Reference: ChEMBL document CHEMBL5724801, “EUbOPEN Chemogenomics Library - Multiplex” (2024)
Where “and” joins values, the source holds several entries; their conditions need not be identical. Identical values can stand only once.

Tested on: Fibroblast
Test: Multiplex assay against human fibroblast
Assay type: toxicity, cell-based
How it was run: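 Live cells were stained at seeding with Hoechst33342, BioTracker Green Microtubule Cytoskeleton Dye, MitoTracker Red and Annexin V Alexa Fluor 680. Following compound addition, they were imaged on a CQ1 microscope at 37°C and 5% CO2 and gated by CellPathfinder machine learning into Hoechst high-intensity objects or normal cells, with normal cells split into healthy, pyknosed or fragmented nuclei and pyknosed cells into mitotic or apoptotic. Tubulin, mitochondrial-mass and membrane-permeability phenotypes are per cents of healthy-nucleus cells.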

[1] = 12 h, 1 µM, compound concentration 1 uM
[2] = 12 h, 10 µM, compound concentration 10 uM
[3] = 24 h, 1 µM, compound concentration 1 uM
[4] = 24 h, 10 µM, compound concentration 10 uM
[5] = 48 h, 1 µM, compound concentration 1 uM
[6] = 48 h, 10 µM, compound concentration 10 uM

## O=C1CSC(=O)N1C(CCc1ccncc1)COc1ccc(-c2cccc([N+](=O)[O-])c2)cc1 (stereo unspecified)
[1]
  Population Apoptotic (%): 15.94% and 18.18%
  Population Fragmented Nuclei (%): 10.47% and 7.01%
  Population Healthy Nuclei (%): 49.42% and 67.29%
  Population Hoechst High Intensity Objects (%): 0%
  Population Membrane Permeable-Phenotype (%): 7.06% and 9.03%
  Population Mitochondria Different-Phenotype (%): 17.65% and 14.58%
  Population Mitotic Cells (%): 84.06% and 81.82%
  Population Normal (%): 100%
  Population Pyknosed Nuclei (%): 40.12% and 25.7%
  Population Tubulin-Different-Phenotype (%): 45.88% and 47.22%
  Total Cell Count: 172 and 214
[2]
  Population Apoptotic (%): 20.34% and 45%
  Population Fragmented Nuclei (%): 16.2% and 9.55%
  Population Healthy Nuclei (%): 42.25% and 60.3%
  Population Hoechst High Intensity Objects (%): 0%
  Population Membrane Permeable-Phenotype (%): 16.67% and 33.33%
  Population Mitochondria Different-Phenotype (%): 43.33% and 52.5%
  Population Mitotic Cells (%): 79.66% and 55%
  Population Normal (%): 100%
  Population Pyknosed Nuclei (%): 41.55% and 30.15%
  Population Tubulin-Different-Phenotype (%): 71.67% and 99.17%
  Total Cell Count: 142 and 199
[3]
  Population Apoptotic (%): 12.82% and 22.22%
  Population Fragmented Nuclei (%): 15.38% and 8.89%
  Population Healthy Nuclei (%): 63.19% and 75.11%
  Population Hoechst High Intensity Objects (%): 0%
  Population Membrane Permeable-Phenotype (%): 5.22% and 7.69%
  Population Mitochondria Different-Phenotype (%): 13.04% and 14.79%
  Population Mitotic Cells (%): 87.18% and 77.78%
  Population Normal (%): 100%
  Population Pyknosed Nuclei (%): 21.43% and 16%
  Population Tubulin-Different-Phenotype (%): 32.17% and 39.05%
  Total Cell Count: 182 and 225
[4]
  Population Apoptotic (%): 30.56% and 30.23%
  Population Fragmented Nuclei (%): 18.75% and 10.08%
  Population Healthy Nuclei (%): 56.25% and 71.85%
  Population Hoechst High Intensity Objects (%): 0%
  Population Membrane Permeable-Phenotype (%): 9.88% and 12.87%
  Population Mitochondria Different-Phenotype (%): 43.21% and 52.05%
  Population Mitotic Cells (%): 69.44% and 69.77%
  Population Normal (%): 100%
  Population Pyknosed Nuclei (%): 25% and 18.07%
  Population Tubulin-Different-Phenotype (%): 86.42% and 97.08%
  Total Cell Count: 144 and 238
[5]
  Population Apoptotic (%): 21.43% and 21.21%
  Population Fragmented Nuclei (%): 11.27% and 8.23%
  Population Healthy Nuclei (%): 81.86% and 77.49%
  Population Hoechst High Intensity Objects (%): 0%
  Population Membrane Permeable-Phenotype (%): 1.2% and 3.91%
  Population Mitochondria Different-Phenotype (%): 16.17% and 5.59%
  Population Mitotic Cells (%): 78.57% and 78.79%
  Population Normal (%): 100%
  Population Pyknosed Nuclei (%): 6.86% and 14.29%
  Population Tubulin-Different-Phenotype (%): 25.75% and 37.99%
  Total Cell Count: 204 and 231
[6]
  Population Fragmented Nuclei (%): 15.87% and 12.5%
  Population Healthy Nuclei (%): 73.02% and 80.83%
  Population Hoechst High Intensity Objects (%): 0%
  Population Membrane Permeable-Phenotype (%): 13.04% and 19.07%
  Population Mitochondria Different-Phenotype (%): 35.51% and 19.59%
  Population Mitotic Cells (%): 61.9% and 87.5%
  Population Normal (%): 100%
  Population Pyknosed Nuclei (%): 11.11% and 6.67%
  Population Tubulin-Different-Phenotype (%): 84.06% and 98.45%
  Total Cell Count: 189 and 240

## Cn1ncnc1COc1nn2c(-c3cc(F)ccc3F)nnc2cc1C(C)(C)C
[1]
  Population Apoptotic (%): 5.08% and 12.9%
  Population Fragmented Nuclei (%): 11.68% and 7.25%
  Population Healthy Nuclei (%): 58.38% and 76.68%
  Population Hoechst High Intensity Objects (%): 0%
  Population Mitochondria Different-Phenotype (%): 6.09% and 8.11%
  Population Mitotic Cells (%): 94.92% and 87.1%
  Population Normal (%): 100%
  Population Pyknosed Nuclei (%): 29.95% and 16.06%
  Population Tubulin-Different-Phenotype (%): 13.04% and 21.62%
  Total Cell Count: 197 and 193
[2]
  Population Apoptotic (%): 6.76% and 16.22%
  Population Healthy Nuclei (%): 51.12% and 80%
  Population Hoechst High Intensity Objects (%): 0%
  Population Mitochondria Different-Phenotype (%): 14.04% and 8.67%
  Population Mitotic Cells (%): 93.24% and 83.78%
  Population Normal (%): 100%
  Population Pyknosed Nuclei (%): 33.18% and 15.1%
  Population Tubulin-Different-Phenotype (%): 35.96% and 51.02%
  Total Cell Count: 223 and 245
[3]
  Population Fragmented Nuclei (%): 8.72% and 5.03%
  Population Healthy Nuclei (%): 67.89% and 83.42%
  Population Hoechst High Intensity Objects (%): 0%
  Population Mitochondria Different-Phenotype (%): 1.35% and 7.23%
  Population Mitotic Cells (%): 94.12% and 60.87%
  Population Normal (%): 100%
  Population Pyknosed Nuclei (%): 23.39% and 11.56%
  Population Tubulin-Different-Phenotype (%): 10.14% and 19.28%
  Total Cell Count: 218 and 199
[4]
  Population Apoptotic (%): 13.24% and 17.24%
  Population Fragmented Nuclei (%): 8.07% and 9.51%
  Population Healthy Nuclei (%): 61.43% and 79.47%
  Population Hoechst High Intensity Objects (%): 0%
  Population Mitochondria Different-Phenotype (%): 11.68% and 10.05%
  Population Mitotic Cells (%): 86.76% and 82.76%
  Population Normal (%): 100%
  Population Pyknosed Nuclei (%): 30.49% and 11.03%
  Population Tubulin-Different-Phenotype (%): 45.99% and 56.46%
  Total Cell Count: 223 and 263
[5]
  Population Fragmented Nuclei (%): 7.91% and 5.24%
  Population Healthy Nuclei (%): 84.58% and 83.81%
  Population Hoechst High Intensity Objects (%): 0%
  Population Mitochondria Different-Phenotype (%): 12.15% and 3.41%
  Population Mitotic Cells (%): 68.42% and 91.3%
  Population Normal (%): 100%
  Population Pyknosed Nuclei (%): 7.51% and 10.95%
  Total Cell Count: 253 and 210
[6]
  Population Apoptotic (%): 23.08% and 30.77%
  Population Fragmented Nuclei (%): 10.08% and 8.8%
  Population Healthy Nuclei (%): 78.99% and 86%
  Population Hoechst High Intensity Objects (%): 0%
  Population Mitochondria Different-Phenotype (%): 8.51% and 7.44%
  Population Mitotic Cells (%): 76.92% and 69.23%
  Population Normal (%): 100%
  Population Pyknosed Nuclei (%): 10.92% and 5.2%
  Population Tubulin-Different-Phenotype (%): 38.3% and 59.07%
  Total Cell Count: 238 and 250
